In publication PMC10213863 (Cell Reports Medicine, 2023):

Assays:
Assay type in all cases: cell-based
TLR8 = target: T1, TLR8 (Homo sapiens, UniProt Q9NR97); test: HEK293-NFkB-luciferase reporter cells transfected with TLR8, R848 stimulation
T1 sequence (Q9NR97 27-1041): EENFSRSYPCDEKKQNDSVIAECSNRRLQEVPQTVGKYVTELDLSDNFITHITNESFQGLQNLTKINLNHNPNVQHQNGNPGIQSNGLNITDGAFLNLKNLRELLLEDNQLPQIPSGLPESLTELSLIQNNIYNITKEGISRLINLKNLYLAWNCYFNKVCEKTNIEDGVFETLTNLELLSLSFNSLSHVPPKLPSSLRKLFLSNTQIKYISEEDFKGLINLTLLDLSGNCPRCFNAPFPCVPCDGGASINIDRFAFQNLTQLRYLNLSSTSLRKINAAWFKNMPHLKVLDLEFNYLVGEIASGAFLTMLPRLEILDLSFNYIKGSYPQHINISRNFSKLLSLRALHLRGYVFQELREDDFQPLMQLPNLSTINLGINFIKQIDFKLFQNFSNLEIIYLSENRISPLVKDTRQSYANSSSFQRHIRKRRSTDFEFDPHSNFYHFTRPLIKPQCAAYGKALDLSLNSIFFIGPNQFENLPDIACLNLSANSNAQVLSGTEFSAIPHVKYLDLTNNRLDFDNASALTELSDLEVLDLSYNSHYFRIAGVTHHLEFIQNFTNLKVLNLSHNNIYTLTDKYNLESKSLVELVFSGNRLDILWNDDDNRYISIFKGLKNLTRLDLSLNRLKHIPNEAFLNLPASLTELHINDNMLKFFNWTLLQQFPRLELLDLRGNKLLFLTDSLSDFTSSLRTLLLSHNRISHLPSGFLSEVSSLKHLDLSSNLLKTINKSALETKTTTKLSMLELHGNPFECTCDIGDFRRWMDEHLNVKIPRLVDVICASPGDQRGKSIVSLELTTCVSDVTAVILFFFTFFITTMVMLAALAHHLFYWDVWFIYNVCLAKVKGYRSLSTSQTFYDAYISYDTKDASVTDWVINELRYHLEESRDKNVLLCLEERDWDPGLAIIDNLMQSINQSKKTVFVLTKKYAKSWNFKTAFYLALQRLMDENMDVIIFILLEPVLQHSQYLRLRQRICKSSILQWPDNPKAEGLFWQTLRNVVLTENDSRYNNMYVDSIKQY
Method in brief: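 HEK293-NFkB-luciferase cells stably expressing HA-tagged human TLR7 or TLR8 were pre-treated 60 min at 37°C, 5% CO2 with increasing concentrations of test compound or 0.25% v/v DMSO. They were then stimulated 6 h with R848: 0.3 μM for TLR7, 4 μM for TLR8. Luciferase activity […] was read by Bright-Glo luminescence.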

TLR9 = target: T2, TLR9 (Homo sapiens, UniProt Q9NR96); test: Human whole blood assay, ODN-IFN-α
T2 sequence (Q9NR96 26-1032): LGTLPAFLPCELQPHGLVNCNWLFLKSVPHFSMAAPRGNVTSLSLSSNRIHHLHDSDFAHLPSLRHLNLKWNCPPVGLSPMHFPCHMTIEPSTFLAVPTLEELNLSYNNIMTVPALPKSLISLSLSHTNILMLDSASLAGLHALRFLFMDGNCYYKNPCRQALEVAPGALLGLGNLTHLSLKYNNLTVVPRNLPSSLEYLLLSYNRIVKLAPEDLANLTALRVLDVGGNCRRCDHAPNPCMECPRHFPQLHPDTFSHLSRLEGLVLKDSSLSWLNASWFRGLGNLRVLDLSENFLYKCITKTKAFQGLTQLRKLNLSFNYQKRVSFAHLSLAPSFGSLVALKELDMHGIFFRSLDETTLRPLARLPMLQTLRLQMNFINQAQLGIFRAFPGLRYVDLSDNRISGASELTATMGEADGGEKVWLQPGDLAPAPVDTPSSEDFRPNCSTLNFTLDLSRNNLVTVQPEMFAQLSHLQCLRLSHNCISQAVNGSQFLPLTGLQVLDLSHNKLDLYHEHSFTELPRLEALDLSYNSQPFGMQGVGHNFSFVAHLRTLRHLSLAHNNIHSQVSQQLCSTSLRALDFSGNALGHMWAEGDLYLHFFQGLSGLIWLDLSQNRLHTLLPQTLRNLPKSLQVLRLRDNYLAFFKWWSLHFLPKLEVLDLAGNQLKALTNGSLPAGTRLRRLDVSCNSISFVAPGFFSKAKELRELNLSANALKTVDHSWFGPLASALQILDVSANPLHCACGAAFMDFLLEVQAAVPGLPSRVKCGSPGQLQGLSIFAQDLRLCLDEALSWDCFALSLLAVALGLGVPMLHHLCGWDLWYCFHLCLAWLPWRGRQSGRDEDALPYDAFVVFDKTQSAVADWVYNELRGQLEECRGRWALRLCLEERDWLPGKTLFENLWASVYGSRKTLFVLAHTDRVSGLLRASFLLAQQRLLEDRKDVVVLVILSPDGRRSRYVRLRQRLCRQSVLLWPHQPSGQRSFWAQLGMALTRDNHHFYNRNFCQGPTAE
Method in brief: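 Fresh human blood or 129/Sv mouse blood was taken into citrate and diluted 1:1 with RPMI1640. It was pre-incubated 30 min at 37°C, 5% CO2 with increasing concentrations of test compound or 0.25% v/v DMSO (final). Blood was then stimulated with TLR agonists at doses from earlier work, or with R848 (3 μM), and cytokines were quantified. Viability was checked by ATPlite luminescence.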

TLR7/8 = TLR7/8 (Homo sapiens, UniProt Q9NR97); test: Human neutrophil ROS production, R848 stimulation
B cell receptor = test: B cell receptor-mediated activation in human blood; details: up to 16 μM; n = 2, data not shown
Method in brief: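 Heparinized human blood was given a 3-fold serial dilution of test compound, top 16 μM, for 1.5 h at 37°C. B cells were then activated with 50 μg/mL anti-human IgM for 20 min at 37°C. Samples were lysed/fixed and permeabilized, then stained for pAkt([…]) and CD20. Readout was by flow cytometry.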

SMILES: Cc1cc(N2CCc3c(c(C)nn3CC34CCC(NC(=O)[C@@H]5COCCN5)(CC3)CC4)C2)c2cnn(C)c2n1 [MHV370, (S)-N-(4-((5-(1,6-dimethyl-1H-pyrazolo[3,4-b]pyridin-4-yl)-3-methyl-4,5,6,7-tetrahydro-1H-pyrazolo[4,3-c]pyridin-1-yl)methyl)bicyclo[2.2.2]octan-1-yl)morpholine-3-carboxamide]
- IC50 (TLR8): 4.5 ± 1.1 nM
- IC50 (TLR9): 1320 nM
- IC50 (TLR7/8): 3.8 ± 0.8 nM
- activation of B cell responses via the B cell receptor (B cell receptor): unaffected
